A short description of data set [1]: Drug uptake in mouse Neuro2a cells assessed as drug co-localization in cell at 100 uM in presence of MA.beta-RhB by confocal microscopy. The conditions noted are these: n2a. The class given is ADME, cell-based. In short, it runs like this: (§1)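 Neuro2a cells treated with fluorescein- or Rhodamine B-labelled peptide at 100 μM, alone or together. Green and red fluorescence imaged in bright and dark field at 20×. Co-localization checked by confocal imaging at 63×, with green and red channels captured separately and then merged.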

The nature of data set [2]: Drug uptake in mouse Neuro2a cells assessed as drug internalization in cell membrane at 100 uM by confocal microscopy. The class given is ADME. The conditions noted are these: n2a. Put shortly:
as §1

For data set [3], the species on record is Homo sapiens. As to the kind of experiment: Binding affinity to Rhodamine B labelled amyloid beta (9-21 residues) (unknown origin) assessed as increase in fluorescence intensity of Rhodamine B at 20 uM incubated for 24 hrs by FRET analysis (Rvb= 601 nm). In short, it runs like this:
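FRET between fluorescein-labelled cyclic peptide (donor) and Rhodamine B-labelled Aβ9-21 model peptide (acceptor), mixed 1:1, ~20 μM each in PBS (50 mM, pH 7.4), incubated 24 h at 37 °C. Donor and mixture excited at 492 nm, acceptor alone at 567 nm; emission spectra recorded. Representative of several independent repeats.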

Data set [4] is described as follows: Cytotoxicity against mouse Neuro2a cells assessed as reduction in cell viability by MTT assay. It is filed as toxicity, cell-based, N2a. Put shortly:
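Neuro2a mouse neuronal cells treated with fluorescently labelled peptides; viability read by MTT after 24 h. IC50 calculated from linear regression of viability versus concentration.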

Data set [5] deals with Amyloid-beta precursor protein (Homo sapiens) (UniProt P05067). As to the kind of experiment: Inhibition of amyloid beta (1 to 40) (unknown origin) aggregation at 1 M incubated for 6 days by thioflavin S based fluorescence analysis relative to control. The conditions noted are these: time 6.0 day.
For data set [6] the target is unchanged. As to the kind of experiment: Inhibition of amyloid beta (1 to 40) (unknown origin) aggregation at 2 M incubated for 6 days by thioflavin S based fluorescence analysis relative to control. The conditions noted are these: time 6.0 day. In short, it runs like this:
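Aβ1-40 (40 μM) co-incubated with 0.5-, 1- or 2-fold molar excess of peptide in PBS pH 7.4 at 37 °C for six days; ThT fluorescence monitored over time. Experiment done thrice, with two sets per solution and three readings per set.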

The target is the same in data set [7]. Kind of data set: Inhibition of amyloid beta (1 to 40) (unknown origin) aggregation at 0.5 M incubated for 6 days by thioflavin S based fluorescence analysis relative to control. The conditions noted are these: time 6.0 day.
Data set [8] shares this target. As to the kind of experiment: Inhibition of amyloid beta (1 to 40) (unknown origin) aggregation assessed as increase in size of off-target aggregated species at 80 uM incubated upto 24 hr by DLS analysis. Put shortly: (§2)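 Aβ1-40 (40 μM) alone or with 2 equivalents of peptide, incubated at pH 7.4, 37 °C. DLS size distribution and TEM morphology (500 nm scale) recorded at 1, 6, 12 and 24 h.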

For data set [9], the species on record is Homo sapiens. Kind of data set: Metal chelating activity assessed as extraction of Cu2+ from amyloid beta (1 to 40) (unknown origin)-Cu2+ complex by measuring fluorescence of Tyr10 at 80 uM incubated for 36 hrs by tyrosine intrinsic fluorescence assay. Put shortly:
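Aβ1-40 (40 μM) in PBS (50 mM, pH 7.4), with Cu2+ added at 40 μM, then peptide at 80 μM (1:1:2). Tyr10 intrinsic fluorescence emission read at 308 nm and expressed as normalized fluorescence intensity.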

Data set [10] in a line: Metal chelating activity assessed as compound-Zn2+ complex formation by measuring red shift at 2:1 ratio in presence of ZnCl2 by UV-Vis spectra analysis (Rvb= 264 nm).
Data set [11] in a line: Metal chelating activity assessed as compound-Zn2+ complex formation by measuring red shift at 1:1 ratio in presence of ZnCl2 by UV-Vis spectra analysis (Rvb= 265 nm).
A short description of data set [12]: Metal chelating activity assessed as compound-Cu2+ complex formation by measuring deviation in g values at 1 to 2 M in presence of CuSO4 by electron spin resonance analysis. The conditions noted are these: dose 1-2 M. Put shortly:
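ESR spectra recorded at room temperature on Cu2+ solution (5 mM) alone and with 1- or 2-fold molar ratio of peptide; g values read.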

Another data set relates to Lipid bilayer. As to the kind of experiment: Inhibition of membrane destabilization in carboxyfluorescein dye entrapped large unilamellar vesicle assessed as decrease in amyloid beta (1-40) induced carboxyfluorescein leakage upto 48 hrs by TEM analysis. The conditions noted are these: in the assay text read “by fluorescence analysis” for “by TEM analysis”. In short, it runs like this:
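Carboxyfluorescein-loaded LUVs in PBS (50 mM) exposed to pre-incubated Aβ1-40 alone or Aβ1-40 with peptide (1:2). Final lipid 50 μM, Aβ1-40 2.5 μM (peptide:lipid 1:20), 37 °C. Dye leakage measured by fluorescence at intervals from 1 to 48 h; untreated LUV as control.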

In data set [13] the target is Amyloid-beta precursor protein (Homo sapiens) (UniProt P05067). As to the kind of experiment: Inhibition of amyloid beta (1 to 40) (unknown origin) aggregation assessed as reduction in fibrillar assembly at 2 M incubated for 6 days by TEM analysis. The conditions noted are these: time 6.0 day. Put shortly:
(§3)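 Aβ1-40 (40 μM) co-incubated with 2-fold molar excess of peptide in PBS pH 7.4 at 37 °C for six days. TEM images (200 nm scale) and Congo red-stained birefringence images (20 μm scale) captured.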

Data set [14] in a line: Metal chelating activity assessed as compound-Cu2+ complex formation by measuring red shift at 2:1 ratio in presence of CuSO4 by UV-Vis spectra analysis (Rvb= 264 nm).
Data set [15] in a line: Metal chelating activity assessed as compound-Cu2+ complex formation by measuring red shift at 1:1 ratio in presence of CuSO4 by UV-Vis spectra analysis (Rvb= 265 nm).
For data set [16], the target named is Amyloid-beta precursor protein (Homo sapiens) (UniProt P05067). Kind of data set: Inhibition of amyloid beta (1 to 40) (unknown origin) aggregation assessed as bright green-gold birefringence at 2 M incubated for 6 days by Congo-red staining based image analysis. The conditions noted are these: time 6.0 day. In short, it runs like this:
as §3

For data set [17] the target is unchanged. As to the kind of experiment: Inhibition of amyloid beta (1 to 40) (unknown origin) aggregation assessed as off-pathway aggregated species at 80 uM incubated upto 24 hr by TEM analysis. The conditions noted are these: TDE = time-dependent effect. In short, it runs like this: as §2
Data set [18] shares this target. As to the kind of experiment: Inhibition of Cu2+ induced amyloid beta (1 to 40) (unknown origin) aggregation assessed as disapperance of fibrillar assembly at 80 uM incubated for 36 hrs by TEM analysis. Put shortly:
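Aβ1-40 (40 μM) incubated with CuSO4 (40 μM) and test peptide (80 μM) in PBS pH 7.4 at 37 °C for 36 h, then imaged by TEM. Representative image from several repeats.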

Data set [19] has the same target. Kind of data set: Inhibition of Cu2+ induced amyloid beta (1 to 40) (unknown origin) aggregation assessed as reduction in fibrils at 80 uM incubated for 36 hrs in presence of CuSO4 by thioflavin S based fluorescence analysis. The conditions noted are these: in the assay text read “thioflavin T” for “thioflavin S”. In short, it runs like this:
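Aβ1-40 (40 μM) with CuSO4 (40 μM) and test peptide (80 μM) in PBS pH 7.4, 37 °C, 36 h. ThT fluorescence read at ex 440 nm / em 485 nm, with ThT-plus-PBS reference subtracted. Mean of three independent experiments ± SD.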

The nature of data set [20]: Metal chelating activity assessed as compound-Cu2+ complex formation by measuring exothermic event at 50 uM in presence of CuSO4 by isothermal titration calorimetry assay. In short, it runs like this: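 ITC at 27 °C in 20 mM Tris-HCl pH 7.4. Metal solution (1.5 mM) in the syringe was titrated into peptide (50 μM) in the cell over 30 injections. Heats of dilution of metal into buffer were subtracted. ΔH, ΔS, K and n were fitted with a sequential two-site binding model.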
For orientation: In ITC the heat of successive injections is recorded.

Data set [21] has as its target Amyloid-beta precursor protein (Homo sapiens) (UniProt P05067). Kind of data set: Inhibition of amyloid beta (1 to 40) (unknown origin) aggregation assessed as reduction in beta sheet conformation at 2 M incubated for 6 days by FTIR analysis. The conditions noted are these: time 6.0 day.
The target is the same in data set [22]. As to the kind of experiment: Inhibition of amyloid beta (1 to 40) (unknown origin) aggregation assessed as reduction in beta sheet conformation at 2 M incubated for 6 days by circular dichroism analysis. The conditions noted are these: time 6.0 day.
Data set [23] can be described thus: Drug uptake in mouse Neuro2a cells assessed as drug internalization in cytoplasm at 100 uM by confocal microscopy. It is filed as ADME. The conditions noted are these: n2a. In short, it runs like this:
as §1

The nature of data set [24]: Drug uptake in mouse Neuro2a cells assessed as drug co-localization in cell at 100 uM in presence of PA19fCP-FI by confocal microscopy. The class given is ADME, cell-based. The conditions noted are these: n2a. Put shortly:
as §1

By IC50 is commonly meant the concentration at which inhibition is half-maximal. Usually inhibition stands for the share of the control response that was lost under treatment.

The source made the active and inactive calls. The rule behind the calls is not given here. Where a SMILES comes first, the peptide text is derived from it. [ ]: non-standard residue; d: D form. The star is where a group is joined. X1 = CCN(CC)c1ccc2c(-c3ccc(C(=O)*)cc3)c3ccc(N(CC)CC)cc3[o+]c2c1; Sar = CNCC(=O)O

Amyloid-beta precursor protein (Homo sapiens), sequence (P05067 whole entry): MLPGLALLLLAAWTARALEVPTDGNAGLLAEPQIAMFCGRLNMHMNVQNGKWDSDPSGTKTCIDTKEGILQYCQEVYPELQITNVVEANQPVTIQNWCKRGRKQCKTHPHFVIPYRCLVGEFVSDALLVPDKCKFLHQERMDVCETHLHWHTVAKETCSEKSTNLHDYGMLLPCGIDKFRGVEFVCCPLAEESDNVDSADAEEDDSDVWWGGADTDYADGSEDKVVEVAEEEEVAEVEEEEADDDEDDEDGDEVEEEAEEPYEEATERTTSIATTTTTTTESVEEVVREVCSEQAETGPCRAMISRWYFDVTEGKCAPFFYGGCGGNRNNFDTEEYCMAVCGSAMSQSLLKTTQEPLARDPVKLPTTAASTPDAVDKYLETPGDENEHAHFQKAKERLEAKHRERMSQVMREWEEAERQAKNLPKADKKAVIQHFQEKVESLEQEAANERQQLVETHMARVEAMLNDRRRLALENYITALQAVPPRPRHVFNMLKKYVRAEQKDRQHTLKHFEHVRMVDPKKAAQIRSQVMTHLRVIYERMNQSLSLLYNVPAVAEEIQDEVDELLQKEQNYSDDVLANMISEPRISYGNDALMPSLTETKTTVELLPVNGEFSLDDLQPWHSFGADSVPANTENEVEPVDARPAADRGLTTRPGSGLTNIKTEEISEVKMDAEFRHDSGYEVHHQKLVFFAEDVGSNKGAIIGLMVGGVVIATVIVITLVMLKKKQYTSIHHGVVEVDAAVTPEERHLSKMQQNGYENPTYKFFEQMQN

As to `CC(C)C[C@@H]1NC(=O)[C@H](CCCCNC(=O)c2ccccn2)NC(=O)[C@H](CCCCNC(=S)Nc2ccc(-c3c4ccc(=O)cc-4oc4cc(O)ccc34)c(C(=O)O)c2)NC(=O)[C@H](CCC(N)=O)NC(=O)[C@H](C)NC(=O)[C@H](Cc2ccccc2)NC(=O)[C@@H](Cc2ccccc2)NC(=O)[C@H](C(C)C)NC1=O`, the Drug uptake entry in data set [1] and in data set [2] was “Active” in each case. In the data set listed under Homo sapiens [3], the OD was 604 nm. In data set [4], the IC50 came to 200 µM.
Regarding `CC(=O)N[C@@H](CCCCN)C(=O)N[C@@H](CC(C)C)C(=O)N[C@H](C(=O)N[C@H](Cc1ccccc1)C(=O)N[C@@H](Cc1ccccc1)C(=O)N[C@@H](C)C(=O)N[C@@H](CCC(N)=O)C(=O)O)C(C)C`, the inhibition came out at 15.1% in data set [5], 27.2% in data set [6] and 7.9% in data set [7].
`CC(C)C[C@@H]1NC(=O)[C@H](CCCCNC(=O)c2ccccn2)NC(=O)[C@H](CCC(N)=O)NC(=O)[C@H](C)NC(=O)[C@H](Cc2ccccc2)NC(=O)[C@@H](Cc2ccccc2)NC(=O)[C@H](C(C)C)NC1=O`: the inhibition in data set [5] was 52.6%; in [6] it was 85.6%; in [7] it was 32.4%; in [17], “Tde”; in data set [21] it was 85%; in data set [22] it was 85%. Moreover, the inhibition result (in data set [8]; with Lipid bilayer; in data set [13]; in data set [16]; in data set [18]; in [19]) was “Active” throughout. Besides, in the data set listed under Homo sapiens [9], the Activity came to 84.3%. In addition, the OD was 267 nm in data set [10], 268 nm in data set [11], 270 nm in data set [14] and 271 nm in [15]. The result in data set [12] and in data set [20] was Active.
With `CC(C)C[C@@H]1NC(=O)[C@H](CCCCN)NC(=O)[C@H](CCC(N)=O)NC(=O)[C@H](C)NC(=O)[C@H](Cc2ccccc2)NC(=O)[C@@H](Cc2ccccc2)NC(=O)[C@H](C(C)C)NC1=O`, the inhibition in [5] was 47.9%; in [6], 73.7%; in data set [7], 25.2%; in data set [21], 74%; in [22], 74%. For the same molecule, the inhibition result in data set [13] and in [16] was “Active” throughout.
As for `CCN(CC)c1ccc2c(-c3ccc(C(=O)N(C)CC(=O)NCC(=O)N[C@@H](Cc4ccc(O)cc4)C(=O)N[C@@H](CCC(=O)O)C(=O)N[C@H](C(=O)N[C@@H](Cc4c[nH]cn4)C(=O)N[C@@H](Cc4c[nH]cn4)C(=O)N[C@@H](CCC(N)=O)C(=O)N[C@@H](CCCCN)C(=O)N[C@@H](CC(C)C)C(=O)N[C@H](C(=O)N[C@@H](Cc4ccccc4)C(=O)N[C@@H](Cc4ccccc4)C(=O)N[C@@H](C)C(=O)NCC(N)=O)C(C)C)C(C)C)cc3)c3ccc(N(CC)CC)cc3[o+]c2c1` (X1-[Sar]GYEVHHQKLVFFAG-NH2), the Drug uptake entry in [23] and in data set [24] was “Active” throughout. The IC50 in data set [4] amounted to 150 µM.

For the origin of these results see ChEMBL document CHEMBL5104125, “Copper chelating cyclic peptidomimetic inhibits Aβ fibrillogenesis” (RSC Med Chem, 2022).
